Source: ChEMBL document CHEMBL1157892, “Cucurbitacin E as a new inhibitor of cofilin phosphorylation in human leukemia U937 cells” (Bioorg Med Chem Lett, 2010)
Activity calls are given as the source filed them. The calls are words filed in the database; no cut-off is given here.

What was measured:
[1] = molecular target: Signal transducer and activator of transcription 3 (Homo sapiens) (UniProt P40763); experiment: Inhibition of STAT3 phosphorylation in human U937 cells at 10 uM after 24 hrs by Western blotting; assay type: cell-based; details: U-937
How it was run: (§1)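 U937 cells at 5.0 × 10⁴ cells/mL treated 24 h and lysed with phosphatase and protease inhibitors. 60 µg protein per lane run on 10% SDS–PAGE. Western blots probed with rabbit anti-phospho-STAT3 and anti-STAT3 (1:1000), then HRP anti-rabbit (1:5000), with ECL detection.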

[2] = molecular target: Signal transducer and activator of transcription 3 (Homo sapiens) (UniProt P40763); experiment: Inhibition of STAT3 phosphorylation in human U937 cells at 100 uM after 24 hrs by Western blotting; assay type: cell-based; details: U-937; how it was run: as §1
HL-60 = experiment: Cytotoxicity against human HL60 cells after 72 hrs by WST-8 assay; assay type: functional, cell-based; details: HL-60, 72 h
How it was run: (§2)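 Cells seeded at 5.0 × 10³ cells/100 µL/well in RPMI-1640 and exposed to compounds for 68 h. WST-8 was then added for a further 4 h. Formazan absorbance read at 450 nm (reference 655 nm). Percent inhibition calculated and IC50 read graphically from the curve.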

HT-1080 [3] = experiment: Cytotoxicity against human HT1080 cells after 72 hrs by WST-8 assay; assay type: functional, cell-based; details: HT-1080, 72 h; how it was run: as §2
U-937 [4] = experiment: Cell cycle arrest in human U937 cells assessed as reduction of cell population at G0/G1 phase at 100 nM after 24 hrs using propidium iodide staining by flow cytometry relative to control; assay type: functional; parameters: scale not given: the % may be the effect or the level left
How it was run: (§3)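 U937 cells at 5.0 × 10⁴ cells/mL treated 24 h, pelleted, fixed in ice-cold ethanol overnight at −20 °C, treated with DNase-free RNase (0.25 mg/mL) at 37 °C for 30 min, then stained with propidium iodide. DNA content read by flow cytometry, 20,000 cells per sample. G0/G1, S and G2/M fractions compared with untreated control.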

U-937 [5] = experiment: Cell cycle arrest in human U937 cells assessed as reduction of cell population at S phase at 100 nM after 24 hrs using propidium iodide staining by flow cytometry relative to control; assay type: functional; parameters: scale not given: the % may be the effect or the level left; how it was run: as §3
U-937 [6] = experiment: Cell cycle arrest in human U937 cells assessed as increase of cell population at G2/M phase at 100 nM after 24 hrs using propidium iodide staining by flow cytometry relative to control; assay type: functional; how it was run: as §3
Cofilin-1 (Homo sapiens) = Cofilin-1 (Homo sapiens) (UniProt P23528); experiment: Inhibition of cofilin phosphorylation in human U937 cells after 24 hrs by Western blotting; assay type: cell-based; details: U-937
How it was run: (§4)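 U937 cells at 5.0 × 10⁴ cells/mL treated 24 h, then lysed with phosphatase and protease inhibitors. Equal protein loaded on SDS–PAGE. Blots probed 1 h with rabbit antibodies (1:1000) to phospho-cofilin, phospho-LIMK1/2, cofilin and β-actin in T-TBS. Detection with HRP anti-rabbit (1:5000) and ECL.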

[7] = molecular target: T1, LIM domain kinase 1/2 (Homo sapiens) (UniProt P53671+P53667); experiment: Inhibition of LIMK1/2 phosphorylation in human U937 cells at 0.1 to 100 nM after 24 hrs by Western blotting; assay type: cell-based; details: U-937; how it was run: as §4
HT-1080 [8] = experiment: Decrease of F to G actin ratio in human HT1080 cells at 100 nM after 24 hrs; assay type: functional, cell-based
How it was run: (§5)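 HT1080 cells seeded at 1.0 × 10⁴ cells/100 µL/well and treated 24 h at 37 °C. Cells fixed in 4% formaldehyde, permeabilized with cold methanol and blocked. F-actin stained with Alexa 350 phalloidin and G-actin with Alexa 488 DNase I, each 15 min at rt in the dark. Fluorescence read at ex 355/em 405 and ex 480/em 520 nm. Results are mean of n = 4; Dunnett's test against control.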

U-937 [9] = experiment: Cytotoxicity against human U937 cells after 72 hrs by WST-8 assay; assay type: functional, cell-based; details: U-937, 72 h; how it was run: as §2
HT-1080 [10] = experiment: Decrease of F to G actin ratio in human HT1080 cells at 1000 nM after 24 hrs; assay type: functional, cell-based; how it was run: as §5
[11] = molecular target: T1, LIM domain kinase 1/2 (Homo sapiens); experiment: Inhibition of LIMK1/2 phosphorylation in human U937 cells at 0.1 to 1000 nM after 24 hrs by Western blotting; assay type: cell-based; details: U-937; how it was run: as §4

T1 sequence (P53667 whole entry, looked up, the tested form may be a part): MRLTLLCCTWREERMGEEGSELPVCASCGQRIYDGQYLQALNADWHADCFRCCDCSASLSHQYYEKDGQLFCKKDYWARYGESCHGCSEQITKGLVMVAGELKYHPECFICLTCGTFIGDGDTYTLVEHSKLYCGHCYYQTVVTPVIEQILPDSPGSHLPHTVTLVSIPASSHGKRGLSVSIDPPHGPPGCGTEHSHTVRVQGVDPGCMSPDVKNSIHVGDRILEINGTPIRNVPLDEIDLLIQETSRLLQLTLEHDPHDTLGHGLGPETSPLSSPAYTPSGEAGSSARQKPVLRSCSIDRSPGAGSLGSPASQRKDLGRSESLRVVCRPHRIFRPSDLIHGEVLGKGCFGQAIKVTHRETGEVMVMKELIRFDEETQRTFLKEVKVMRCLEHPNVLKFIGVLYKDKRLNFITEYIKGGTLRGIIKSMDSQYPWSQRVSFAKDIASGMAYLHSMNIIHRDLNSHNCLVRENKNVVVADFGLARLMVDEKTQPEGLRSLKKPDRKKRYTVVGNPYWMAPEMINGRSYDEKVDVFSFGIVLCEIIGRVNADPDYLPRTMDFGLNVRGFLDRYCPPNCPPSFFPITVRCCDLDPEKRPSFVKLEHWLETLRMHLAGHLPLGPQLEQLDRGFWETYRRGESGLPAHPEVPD
T1 sequence (P53671 whole entry, looked up, the tested form may be a part): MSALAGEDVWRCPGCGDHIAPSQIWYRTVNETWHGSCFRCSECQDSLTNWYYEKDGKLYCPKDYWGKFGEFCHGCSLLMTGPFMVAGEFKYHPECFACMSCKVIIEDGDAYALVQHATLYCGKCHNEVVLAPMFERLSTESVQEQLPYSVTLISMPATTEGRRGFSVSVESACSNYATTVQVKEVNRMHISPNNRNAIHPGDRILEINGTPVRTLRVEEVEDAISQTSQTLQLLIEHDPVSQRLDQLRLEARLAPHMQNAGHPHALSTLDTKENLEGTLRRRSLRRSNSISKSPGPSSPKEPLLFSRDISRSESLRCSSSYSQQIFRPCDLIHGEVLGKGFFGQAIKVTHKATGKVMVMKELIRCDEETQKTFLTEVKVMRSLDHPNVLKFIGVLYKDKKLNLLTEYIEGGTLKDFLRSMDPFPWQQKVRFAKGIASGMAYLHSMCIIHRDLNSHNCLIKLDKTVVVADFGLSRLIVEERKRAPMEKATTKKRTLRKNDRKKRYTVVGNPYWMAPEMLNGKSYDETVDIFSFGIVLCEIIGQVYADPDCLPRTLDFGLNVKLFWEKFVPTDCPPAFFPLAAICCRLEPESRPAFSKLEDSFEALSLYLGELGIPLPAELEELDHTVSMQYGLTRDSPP
Signal transducer and activator of transcription 3 (Homo sapiens), sequence (P40763 whole entry): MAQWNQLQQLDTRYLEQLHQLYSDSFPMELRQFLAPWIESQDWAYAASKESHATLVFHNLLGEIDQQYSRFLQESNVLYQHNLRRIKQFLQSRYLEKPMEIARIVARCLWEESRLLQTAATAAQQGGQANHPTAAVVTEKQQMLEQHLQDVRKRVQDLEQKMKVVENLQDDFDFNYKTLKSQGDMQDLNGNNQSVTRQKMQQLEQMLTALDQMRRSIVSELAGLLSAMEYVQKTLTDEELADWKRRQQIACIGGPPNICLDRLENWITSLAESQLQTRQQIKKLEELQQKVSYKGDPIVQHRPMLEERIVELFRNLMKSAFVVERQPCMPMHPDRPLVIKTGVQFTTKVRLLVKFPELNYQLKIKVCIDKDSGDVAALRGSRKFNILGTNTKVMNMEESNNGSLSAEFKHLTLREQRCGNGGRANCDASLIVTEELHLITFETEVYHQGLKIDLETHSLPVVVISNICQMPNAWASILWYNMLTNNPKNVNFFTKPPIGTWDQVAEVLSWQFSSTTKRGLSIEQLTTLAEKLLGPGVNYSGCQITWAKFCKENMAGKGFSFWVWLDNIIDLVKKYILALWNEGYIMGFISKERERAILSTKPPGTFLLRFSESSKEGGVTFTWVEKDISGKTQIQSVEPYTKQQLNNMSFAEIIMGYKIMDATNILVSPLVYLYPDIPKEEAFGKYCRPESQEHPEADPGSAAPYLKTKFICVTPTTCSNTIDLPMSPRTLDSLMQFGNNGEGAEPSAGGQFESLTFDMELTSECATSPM
Cofilin-1 (Homo sapiens), sequence (P23528 whole entry): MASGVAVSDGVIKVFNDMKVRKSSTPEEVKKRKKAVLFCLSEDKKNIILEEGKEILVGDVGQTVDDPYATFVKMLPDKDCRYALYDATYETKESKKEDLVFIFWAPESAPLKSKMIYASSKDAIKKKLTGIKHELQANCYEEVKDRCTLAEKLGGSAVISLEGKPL

Row | Structure (SMILES) | Activity [1] | Activity [2] | IC50 (HL-60) [nM] | IC50 (HT-1080 [3]) [nM] | Activity (U-937 [4]) [%] | Activity (U-937 [5]) [%] | Activity (U-937 [6]) [%] | Activity (Cofilin-1 (Homo sapiens)) | Activity [7] | Activity (HT-1080 [8]) | IC50 (U-937 [9]) [nM] | Activity (HT-1080 [10]) | Activity [11]
1 | CC(=O)OC(C)(C)/C=C/C(=O)[C@](C)(O)[C@H]1[C@H](O)C[C@@]2(C)[C@@H]3CC=C4[C@H](C[C@H](O)C(=O)C4(C)C)[C@]3(C)C(=O)C[C@]12C | inactive | Active |  |  |  |  |  |  |  |  |  |  | 
2 | CC(=O)OC(C)(C)/C=C/C(=O)[C@](C)(O)[C@H]1[C@H](O)C[C@@]2(C)[C@@H]3CC=C4[C@@H](C=C(O)C(=O)C4(C)C)[C@]3(C)C(=O)C[C@]12C [CUCURBITACIN E] | inactive |  | 18 | 40 | 37.7 | 28.1 | 34.2 | Dose-dependent effect | inactive | Active | 16 |  | 
3 | CC(C)(O)/C=C/C(=O)[C@](C)(O)[C@H]1[C@H](O)C[C@@]2(C)[C@@H]3CC=C4[C@@H](C=C(O)C(=O)C4(C)C)[C@]3(C)C(=O)C[C@]12C [CUCURBITACIN I] |  |  |  |  |  |  |  | Dose-dependent effect | inactive |  |  | Active | inactive
